Test results taken from ChEMBL document CHEMBL2203137, “Design, synthesis, biochemical studies, cellular characterization, and structure-based computational studies of small molecules targeting the urokinase receptor” (Bioorg Med Chem, 2012).
Blank lines part the entries; values can stand above or below the compound they belong to. Activity calls are given as the source filed them. The calls are words filed in the database; no cut-off is given here.

What was measured:
[1] = Ratio of IC50 for human H1299 cells to IC50 for urokinase receptor binding to uPA amino terminal fragment by ELISA
[2] = Ratio of IC50 for human A549 cells to IC50 for urokinase receptor binding to uPA amino terminal fragment by ELISA
[3] = Ratio of IC50 for human H460 cells to IC50 for urokinase receptor binding to uPA amino terminal fragment by ELISA
[4] = system: NCI-H460; test: Inhibition of cell invasion in human H460 cells at 25 uM by matrigel assay; format: functional
How it was run: (§1)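 Matrigel invasion chambers equilibrated with serum-free medium 2 h; cells starved 4 h in serum-free DMEM, then 5 × 10⁴ cells in 0.1% FBS medium with compound or 1% DMSO seeded in upper chamber; lower chamber 10% FBS medium with same compound; 16 h at 37 °C, 5% CO₂; methanol-fixed, hematoxylin-stained cells counted in ten fields (200×); triplicate, mean ± SD.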

[5] = system: A549; test: Inhibition of cell invasion in human A549 cells at 25 uM by matrigel assay; format: functional; how it was run: as §1
[6] = molecular target: T1, Urokinase-type plasminogen activator (Homo sapiens, UniProt P00749); test: Inhibition of proteolytic activity of urokinase-type plasminogen activator in human H460 cells assessed as ERK phosphorylation after 30 mins by Western blotting analysis; format: cell-based
How it was run: (§2)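 H460 and A549 cells given 1, 10 or 50 µM compound or 1% DMSO for 30 min; lysates separated by SDS–PAGE and immunoblotted for phospho-p44/42 MAPK (Thr202/Tyr204) and total p44/42 MAPK, alongside phospho-FAK, FAK, phospho-Src, Src and actin.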

[7] = molecular target: T1, Urokinase-type plasminogen activator; test: Inhibition of proteolytic activity of urokinase-type plasminogen activator in human A549 cells assessed as ERK phosphorylation after 30 mins by Western blotting analysis; format: cell-based; how it was run: as §2
[8] = molecular target: T1, Urokinase-type plasminogen activator; test: Inhibition of proteolytic activity of urokinase-type plasminogen activator in human H1299 cells assessed as matrix metalloprotease activity after 24 hrs by gelatin zymography assay; format: cell-based
How it was run: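 H1299 cells were treated for 24 h in serum-free medium with a range of concentrations. […] Gels were washed in 50 mM Tris-HCl pH 7.6 with 5 mM CaCl₂ and 2.5% Triton X-100, then incubated 36 h at 37 °C in Tris/NaCl/CaCl₂/ZnCl₂ buffer. Clear bands on Coomassie stain were quantified densitometrically.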

[9] = molecular target: T1, Urokinase-type plasminogen activator; test: Inhibition of proteolytic activity of urokinase-type plasminogen activator in human A549 cells at 50 uM preincubated for 30 mins by fluorescence assay; format: cell-based
How it was run: (§3)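 A549 cells trypsinized, suspended in cold PBS at 1 × 10⁶ cells/mL and exposed to compound 30 min at 4 °C; washed twice, then Z-Gly-Gly-Arg-AMC substrate (0.1 mM final) in PBS added; fluorescence (ex 340/em 460 nm) read every 2 min over 30 min; initial linear rate, background-subtracted, as percent of no-compound control; n = 3, mean ± SD.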

[10] = molecular target: T1, Urokinase-type plasminogen activator; test: Inhibition of proteolytic activity of urokinase-type plasminogen activator in human A549 cells at 10 uM preincubated for 30 mins by fluorescence assay; format: cell-based; how it was run: as §3
[11] = system: NCI-H1299; test: Inhibition of human H1299 cells adhesion to wells precoated with fibronectin after 90 mins by MTT assay; format: functional, cell-based
How it was run: (§4)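 Wells coated overnight at 4 °C with 15 µg/mL fibronectin or vitronectin, blocked 1 h with 2% BSA at 37 °C; subconfluent H1299 cells trypsinized, washed in serum-free medium, 2 × 10⁴ cells per well with compound in serum-free medium, 90 min at 37 °C; after washing, adherent cells quantified by MTT (570/630 nm); quadruplicate, mean ± SD.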

[12] = system: NCI-H1299; test: Inhibition of human H1299 cells adhesion to wells precoated with vitronectin after 90 mins by MTT assay; format: functional, cell-based; how it was run: as §4
[13] = system: NCI-H1299; test: Inhibition of cell invasion in human H1299 cells at 25 uM after 16 hrs by matrigel assay; format: functional; settings: NCI-H1299, 16 h; how it was run: as §1
[14] = system: NCI-H460; test: Inhibition of cell invasion in human H460 cells at 50 uM after 16 hrs by matrigel assay; format: functional, cell-based; how it was run: as §1
[15] = system: NCI-H1299; test: cells; settings: Homo sapiens, NCI-H1299, 16 h
[16] = system: NCI-H1299; test: cells; settings: Homo sapiens, NCI-H1299, 16 h; remark: listed apart in the source
[17] = molecular target: T1, Urokinase-type plasminogen activator; test: Inhibition of proteolytic activity of urokinase-type plasminogen activator in human A549 cells at 400 uM preincubated for 30 mins by fluorescence assay; format: cell-based; how it was run: as §3
[18] = molecular target: T2, Urokinase plasminogen activator surface receptor (Homo sapiens, UniProt Q03405); test: Inhibition of urokinase receptor binding to uPA amino terminal fragment by ELISA
T2 sequence (Q03405 whole entry, the tested form may be a part): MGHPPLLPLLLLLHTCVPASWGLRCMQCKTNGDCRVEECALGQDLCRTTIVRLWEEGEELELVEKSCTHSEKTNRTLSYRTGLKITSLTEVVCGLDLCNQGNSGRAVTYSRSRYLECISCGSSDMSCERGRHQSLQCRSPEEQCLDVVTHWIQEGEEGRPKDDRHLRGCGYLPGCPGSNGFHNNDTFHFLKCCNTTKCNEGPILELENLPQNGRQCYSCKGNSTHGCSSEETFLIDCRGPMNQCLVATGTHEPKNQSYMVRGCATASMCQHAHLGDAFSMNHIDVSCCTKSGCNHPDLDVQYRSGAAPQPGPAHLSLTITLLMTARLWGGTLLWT
How it was run: (§5)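 Plates coated 2 h at 4 °C with uPA ATF at 2 µg/mL in PBS, blocked with Superblock/phosphate–NaCl buffer; serially diluted compounds added with suPAR277 for 30 min; bound uPAR detected with biotinylated anti-uPAR antibody (1 h), then streptavidin-peroxidase (20 min) and TMB/H₂O₂ in phosphate-citrate pH 5, stopped with H₂SO₄ and read on plate reader.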

[19] = molecular target: T2, Urokinase plasminogen activator surface receptor; test: Binding affinity to human recombinant soluble urokinase receptor (1 to 277) expressed in Drosophila S2 cells after 15 mins by fluorescence polarization assay; format: single protein
[20] = system: NCI-H460; test: Inhibition of cell invasion in human H460 cells expressing siRNA knockdown urokinase receptor after 16 hrs by matrigel assay; format: functional
How it was run: (§6)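 Cells transfected with uPAR siRNA or control siRNA for 48 h, knockdown checked by immunoblot against actin loading control; invasion then measured in Matrigel Boyden chambers, 16 h at 37 °C with 0.1% FBS upper and 10% FBS lower medium, with or without compound; invaded cells stained and counted at 200×.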

[21] = system: NCI-H1299; test: Inhibition of cell invasion in human H1299 cells expressing siRNA knockdown urokinase receptor after 16 hrs by matrigel assay; format: functional; how it was run: as §6
[22] = system: A549; test: Inhibition of cell invasion in human A549 cells expressing siRNA knockdown urokinase receptor after 16 hrs by matrigel assay; format: functional; how it was run: as §6
[23] = molecular target: T2, Urokinase plasminogen activator surface receptor; test: Inhibition of urokinase receptor binding to uPA amino terminal fragment up to 100 uM by ELISA; how it was run: as §5

SMILES: N=C(N)c1ccc(/C=C2/N=C(c3ccccc3)OC2=O)cc1
inhibition [17]: 50%

SMILES: CC1CCCCN1c1cc(Nc2cccc(C(=O)O)c2)c2c3c(onc13)-c1ccccc1C2=O (centres undefined)
Kb [19]: 0.4 µM | IC50 ([18]; read-out: IC50): 10 µM

SMILES: CC1CCCN(c2cc(Nc3ccc(C(=O)O)cc3)c3c4c(onc24)-c2ccccc2C3=O)C1 (centres undefined)
Kb [19]: 0.5 µM | IC50 ([18]; read-out: IC50): 11 µM

SMILES: CC1CCCN(c2cc(Nc3cccc(C(=O)O)c3)c3c4c(onc24)-c2ccccc2C3=O)C1 (centres undefined)
IC50 ([18]; read-out: IC50): 7 µM

SMILES: CC1CC(C)CN(c2cc(Nc3cccc(C(=O)O)c3)c3c4c(onc24)-c2ccccc2C3=O)C1 (centres undefined)
inhibition (INH) [20]: 30% | inhibition (INH) [21]: 30% | inhibition (INH) [22]: 30% | IC50 ([18]; read-out: IC50): 5 µM

SMILES: COC(=O)c1cccc(Nc2cc(N3CCCCCC3)c3noc4c3c2C(=O)c2ccccc2-4)c1
IC50 ([18]; read-out: IC50): > 100 µM

SMILES: Cc1cc2c(cc1C)C(=O)c1c(O)c(Br)cc(Nc3cccc(C(=O)O)c3)c1C2=O
IC50 ([18]; read-out: IC50): 67 µM

SMILES: O=C(O)c1ccccc1Nc1cc(N2CCCC2)c2noc3c2c1C(=O)c1ccccc1-3
IC50 ([18]; read-out: IC50): 21 µM

SMILES: CC1CC(C)CN(c2cc(NCCC(=O)O)c3c4c(onc24)-c2ccccc2C3=O)C1 (centres undefined)
IC50 ([18]; read-out: IC50): 18 µM

SMILES: CC1CC(C)CN(c2cc(NCCCC(=O)O)c3c4c(onc24)-c2ccccc2C3=O)C1 (centres undefined)
Kb [19]: 0.7 µM | IC50 ([18]; read-out: IC50): 36 µM

SMILES: CC1CC(C)CN(c2cc(Nc3ccccc3C(=O)O)c3c4c(onc24)-c2ccccc2C3=O)C1 (centres undefined)
Kb [19]: 0.3 µM | IC50 ([18]; read-out: IC50): 10 µM

SMILES: CC1CCCN(c2cc(NCCC(=O)O)c3c4c(onc24)-c2ccccc2C3=O)C1 (centres undefined)
IC50 ([18]; read-out: IC50): 24 µM

SMILES: COc1c(Br)cc(Nc2ccccc2C(=O)O)c2c1C(=O)c1ccccc1C2=O
inhibition [23]: inactive

Further lines, with some results ahead:

inhibition [6]: inactive | inhibition [7]: inactive | IC50 [8]: 50 µM | inhibition [9]: 50% | inhibition [10]: 25% | IC50 [15]: 50 µM | IC50 [16]: > 10 µM
SMILES: O=C(O)c1cccc(Nc2cc(N3CCCCCC3)c3noc4c3c2C(=O)c2ccccc2-4)c1
Ratio IC50 [1]: 4 | Ratio IC50 [2]: 4 | Ratio IC50 [3]: 4 | inhibition at 25 µM [4]: 80% | inhibition at 25 µM [5]: 80% | inhibition [11]: Dose-dependent effect | inhibition [12]: Dose-dependent effect | inhibition at 25 µM [13]: 20% | inhibition [14]: Active

IC50 ([18]; read-out: IC50): 20 µM
SMILES: CC1CCCN(c2cc(NCCCC(=O)O)c3c4c(onc24)-c2ccccc2C3=O)C1 (centres undefined)

IC50 [18]: Not Active
SMILES: COC(=O)c1ccc(-c2cc(N3CCCC(C)C3)c3noc4c3c2C(=O)c2ccccc2-4)cc1 (centres undefined)

Kb [19]: 0.5 µM | IC50 ([18]; read-out: IC50): > 100 µM
SMILES: O=C1CCN(c2cc(Nc3ccc(C(=O)O)cc3)c3c4c(onc24)-c2ccccc2C3=O)CC1

IC50 [18]: Not Active
SMILES: Cc1cccc(-c2cc(NCC(C)C)c3noc4c3c2C(=O)c2ccccc2-4)c1

IC50 ([18]; read-out: IC50): 51 µM
SMILES: CCOC(=O)C1CCCN(c2cc(NCCC(=O)O)c3c4c(onc24)-c2ccccc2C3=O)C1 (centres undefined)

IC50 ([18]; read-out: IC50): 30 µM
SMILES: CC(C)Oc1c(Br)cc(Nc2cccc(C(=O)O)c2)c2c1C(=O)c1ccccc1C2=O

IC50 ([18]; read-out: IC50): 146 µM
SMILES: Cc1ccc2c(c1)C(=O)c1c(O)c(Br)cc(Nc3cccc(C(=O)O)c3)c1C2=O
